Laboratory results published in PMC2780000 (Biochemistry, 2009).
Changes are numbered by the printed parent chain.

Experiments:
Test in all cases: aerobic spectrophotometric titration of flavin absorbance
Assay type in all cases: binding
[1] = molecular target: T1, Class 2 dihydroorotate dehydrogenase (DHOD) from E. coli (Escherichia coli, UniProt P0A7E1, F115L/T178V)
T1 sequence (P0A7E1 1-336 F115L/T178V): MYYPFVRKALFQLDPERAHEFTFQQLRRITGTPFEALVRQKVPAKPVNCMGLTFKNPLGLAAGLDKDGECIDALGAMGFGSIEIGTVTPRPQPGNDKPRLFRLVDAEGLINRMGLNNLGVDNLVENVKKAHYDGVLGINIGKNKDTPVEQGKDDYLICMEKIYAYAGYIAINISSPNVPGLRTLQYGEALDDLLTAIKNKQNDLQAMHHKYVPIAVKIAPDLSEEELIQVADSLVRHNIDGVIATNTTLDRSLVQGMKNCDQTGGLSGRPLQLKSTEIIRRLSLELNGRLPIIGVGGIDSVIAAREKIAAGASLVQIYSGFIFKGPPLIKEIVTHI
In short: (§1)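 Enzymes (wild-type and mutants) expressed from the pAG-1 plasmid in E. coli SØ6645, purified, stored at −80 °C in 50% glycerol, and desalted into buffer before use. The oxidized enzyme in 0.1 M Tris-HCl, pH 8.5, 25 °C, was titrated aerobically with orotate in the same buffer. The flavin absorbance change (456→475 nm red-shift) vs orotate was fit to a binding equation using total enzyme and total ligand to give Kd.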

[2] = molecular target: T2, Class 2 dihydroorotate dehydrogenase (DHOD) from E. coli (Escherichia coli, UniProt P0A7E1, T178A)
T2 sequence (P0A7E1 1-336 T178A): T1 sequence (P0A7E1 1-336 F115L/T178V) with L115F, V178A
In short: as §1

[3] = molecular target: T3, Class 2 dihydroorotate dehydrogenase (DHOD) from E. coli (Escherichia coli, UniProt P0A7E1, F115W)
T3 sequence (P0A7E1 1-336 F115W): T1 sequence (P0A7E1 1-336 F115L/T178V) with L115W, V178T
In short: as §1

[4] = molecular target: T4, Class 2 dihydroorotate dehydrogenase (DHOD) from E. coli (Escherichia coli, UniProt P0A7E1, F115A)
T4 sequence (P0A7E1 1-336 F115A): T1 sequence (P0A7E1 1-336 F115L/T178V) with L115A, V178T
In short: as §1

[5] = molecular target: T5, Class 2 dihydroorotate dehydrogenase (DHOD) from E. coli (Escherichia coli, UniProt P0A7E1, F115L)
T5 sequence (P0A7E1 1-336 F115L): T1 sequence (P0A7E1 1-336 F115L/T178V) with V178T
In short: as §1

[6] = molecular target: T6, Class 2 dihydroorotate dehydrogenase (DHOD) from E. coli (Escherichia coli, UniProt P0A7E1, S175A)
T6 sequence (P0A7E1 1-336 S175A): T1 sequence (P0A7E1 1-336 F115L/T178V) with L115F, S175A, V178T
In short: as §1

[7] = molecular target: T7, Class 2 dihydroorotate dehydrogenase (DHOD) from E. coli (Escherichia coli, UniProt P0A7E1, T178S)
T7 sequence (P0A7E1 1-336 T178S): T1 sequence (P0A7E1 1-336 F115L/T178V) with L115F, V178S
In short: as §1

[8] = molecular target: T8, Class 2 dihydroorotate dehydrogenase (DHOD) from E. coli (Escherichia coli, UniProt P0A7E1, T178V)
T8 sequence (P0A7E1 1-336 T178V): T1 sequence (P0A7E1 1-336 F115L/T178V) with L115F
In short: as §1

Molecule O=C(O)c1cc(=O)[nH]c(=O)[nH]1 [orotate] has a Kd [1] of 4.6 ± 0.3 µM, a Kd [2] of 6.1 ± 0.8 µM and a Kd [3] of 8.1 ± 0.4 µM. The Kd [4] was 3.8 ± 0.5 µM, the Kd [5] was 3.7 ± 0.3 µM and the Kd [6] was 9.9 ± 0.9 µM. The Kd [7] was 1.1 ± 0.4 µM and the Kd [8] was 0.56 ± 0.04 µM.
